We go through 12 compounds from paper PMC5484535 (Bioorganic & medicinal chemistry, 2016).

Each structure is given as a SMILES string.

The inhibition is the relative decrease from the control value, in per cent.

For series [1], the system named is H358 cells. Nature of the series: Anti-proliferation in H358 NSCLC cells. The following applies: 72 h, in words. It is filed as cell-based. The gist of the method:
(§1)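 Cells seeded at 2000 cells/well and left 48 h before drug addition at varying doses. After 72 h incubation, viability was read by CellTiter-Glo luminescence. Growth-inhibition IC50 values were calculated from dose-response curves.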

Series [2] deals with T1, TAK1 (Homo sapiens, UniProt O43318).
T1 sequence (O43318 1-606): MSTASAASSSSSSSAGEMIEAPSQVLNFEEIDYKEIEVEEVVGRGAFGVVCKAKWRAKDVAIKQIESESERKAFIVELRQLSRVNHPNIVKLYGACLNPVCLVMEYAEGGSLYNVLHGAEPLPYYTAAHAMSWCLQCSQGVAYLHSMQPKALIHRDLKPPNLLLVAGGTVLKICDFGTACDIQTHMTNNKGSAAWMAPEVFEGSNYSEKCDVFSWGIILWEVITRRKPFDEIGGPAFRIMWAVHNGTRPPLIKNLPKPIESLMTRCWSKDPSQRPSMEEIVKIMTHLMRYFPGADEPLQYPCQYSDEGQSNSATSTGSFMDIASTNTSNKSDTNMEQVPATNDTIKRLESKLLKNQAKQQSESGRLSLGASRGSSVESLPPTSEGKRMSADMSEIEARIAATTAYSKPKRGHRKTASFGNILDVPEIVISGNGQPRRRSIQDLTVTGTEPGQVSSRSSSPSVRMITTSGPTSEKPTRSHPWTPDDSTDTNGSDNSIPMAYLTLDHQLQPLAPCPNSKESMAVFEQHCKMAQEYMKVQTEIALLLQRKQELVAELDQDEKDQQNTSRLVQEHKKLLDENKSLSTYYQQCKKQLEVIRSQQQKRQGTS
Nature of the series: Competitive pulldown of TAK1 with biotinylated probe 27 in H358 and H23 cells. Type of series: cell-based. The following applies: 6 h, washout, lysate + 1 μM 27; for blocking of labeling of TAK1 by 27: 10 μM compound; for effect on labeling of TAK1 by 27: 1 or 10 μM compound; for labeling of TAK1 by 27 after pre-treatment of cells: 1 μM compound. An outline of the steps: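 H358 and H23 NSCLC cells (KRAS G12C) were exposed to test compound at 1 or 10 μM for 6 h. Drug medium was removed, and cells were rinsed twice with cold PBS and lysed in MPER buffer. Lysates were incubated overnight at 4 °C with 1 μM biotinylated probe and pulled down on streptavidin beads. Recovered TAK1 was detected by immunoblotting.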

The subject of series [3] is H23 cells. Kind of series: Anti-proliferation in H23 NSCLC cells. Type of series: cell-based. The conditions noted are these: 72 h, in words. An outline of the steps:
as §1

Series [4] relates to KRAS^G12D Ba/F3 cells. Nature of the series: Anti-proliferation in KRAS^G12D Ba/F3 cells. The following applies: 2 vs 8, 25 vs 26. Type of series: cell-based.
Series [5] concerns synovial fibroblasts from an RA patient (RA2159). Nature of the series: Cytokine secretion by activated RA synovial fibroblasts. It is filed as cell-based, human. The conditions noted are these: TNFα, IL-1α or Poly(I:C) activation. The gist of the method:
(§2)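 Primary human RA synovial fibroblasts (lot RA2159) were seeded at 1000 cells/well, grown ~24 h, then starved overnight and ~4 h in 0.1% BSA. Pooled supernatants (duplicates) were diluted 1:3 for 48-analyte Luminex measurement and iMLR modeling.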

Series [6] has the same test system. Kind of series: FGF-basic secretion by TNFα-activated RA synovial fibroblasts. Type of series: cell-based, human. The following applies: TNFα-activated SF. An outline of the steps: as §2
Series [7] deals with SW156. Nature of the series: Anti-proliferation in SW156 renal cell carcinoma cells. Type of series: cell-based. The following applies: read-out: Cellular IC50s Kidney SW156.
The subject of series [8] is URMC6. Kind of series: Anti-proliferation in URMC6 renal cell carcinoma cells. Type of series: cell-based. The conditions noted are these: read-out: Cellular IC50s Kidney URMC6.
In series [9] the test system is PANC-1. Kind of series: Anti-proliferation in PANC-1 pancreatic cancer cells. It is filed as cell-based. The following applies: Homo sapiens, PANC-1, read-out: Cellular IC50s Pancreas PANC-1.
In series [10] the target is panel of 456 kinases. Kind of series: KinomeScan ATP-site competition binding panel. The following applies: 1 and 10 μM.
The test system of series [11] is synovial fibroblasts from an RA patient (RA2159). The conditions noted are these: TNFα but not IL-1α or Poly(I:C) ref 24; cited from earlier work.
Series [12] concerns the target T2, MAP2K6 (Homo sapiens, UniProt P52564).
T2 sequence (P52564 1-334): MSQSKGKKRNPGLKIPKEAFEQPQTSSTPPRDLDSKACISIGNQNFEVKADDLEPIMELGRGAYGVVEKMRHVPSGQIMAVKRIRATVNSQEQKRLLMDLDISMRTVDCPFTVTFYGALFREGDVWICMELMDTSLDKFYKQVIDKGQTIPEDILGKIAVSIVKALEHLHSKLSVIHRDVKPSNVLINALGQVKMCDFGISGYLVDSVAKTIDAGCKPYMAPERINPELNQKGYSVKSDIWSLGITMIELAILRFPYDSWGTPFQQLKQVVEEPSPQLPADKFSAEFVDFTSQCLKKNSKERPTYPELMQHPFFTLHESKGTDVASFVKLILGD
Kind of series: KiNativ live-cell profiling in SK-CO-1 cells. It is filed as binding. The conditions noted are these: read-out: Inhibition (%) MAP2K6.

Series [13] deals with T3, ZAP70 (Homo sapiens, UniProt P43403).
T3 sequence (P43403 1-619): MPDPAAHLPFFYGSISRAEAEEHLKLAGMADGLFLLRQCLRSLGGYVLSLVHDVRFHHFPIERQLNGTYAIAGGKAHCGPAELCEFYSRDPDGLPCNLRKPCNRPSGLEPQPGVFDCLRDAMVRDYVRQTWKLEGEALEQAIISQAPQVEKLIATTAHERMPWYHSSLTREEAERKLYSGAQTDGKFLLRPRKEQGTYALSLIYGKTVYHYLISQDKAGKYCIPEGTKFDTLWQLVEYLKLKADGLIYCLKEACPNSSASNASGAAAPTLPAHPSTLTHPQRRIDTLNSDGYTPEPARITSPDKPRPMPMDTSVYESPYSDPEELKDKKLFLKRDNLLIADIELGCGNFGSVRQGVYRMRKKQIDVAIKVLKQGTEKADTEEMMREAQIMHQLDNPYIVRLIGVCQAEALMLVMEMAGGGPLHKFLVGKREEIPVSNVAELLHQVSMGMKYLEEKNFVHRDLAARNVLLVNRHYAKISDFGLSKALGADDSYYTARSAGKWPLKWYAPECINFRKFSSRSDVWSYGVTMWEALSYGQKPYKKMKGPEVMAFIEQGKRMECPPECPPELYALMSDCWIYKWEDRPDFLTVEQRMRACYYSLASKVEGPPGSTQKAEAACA
Kind of series: KiNativ live-cell profiling in SK-CO-1 cells. It is filed as binding. The conditions noted are these: read-out: Inhibition (%) ZAP70.

For series [14], the system named is SW620, SK-CO-1, PANC-1, AsPc-1, SW156, URMC6. Nature of the series: Anti-proliferation across six colon, pancreas and kidney cancer lines. It is filed as cell-based. The conditions noted are these: read-out: IC50 values against all lines except PANC-1.

As for `CN1CCN(c2ccc(Nc3ncc(Cl)c(Nc4ccccc4NC(=O)CCl)n3)cc2)CC1` [Compound 10], in [1], the “anti-proliferative effect, H358” value is “potent against both lines at very low concentrations”. In addition, the “blocking of labeling of TAK1 by 27” value in series [2] is listed as “only partially blocked labeling of TAK1”. In addition, the “anti-proliferative effect, H23” value in [3] is “potent against both lines at very low concentrations”.

Take `C=CC(=O)Nc1ccccc1Oc1nc(Nc2ccc(N3CCN(C)CC3)cc2)ncc1Cl` [Compound 2]: the “fold more potent than non-covalent counterpart against KRAS^G12D Ba/F3 cells” value in [4] was “approximately 6 fold”. Besides, the “anti-proliferative effect, H358” value in series [1] is on record as “potent against both lines at very low concentrations”. Also, the “normalization of induced cytokine secretion” value (“normalization” for short) in series [5] (3 μM) is listed as “normalized cytokine secretion”. For the same compound, the “blocking of labeling of TAK1 by 27” value in [2] is “only partially blocked labeling of TAK1”. Besides, the “anti-proliferative effect, H23” value in [3] is “potent against both lines at very low concentrations”. Also, in series [6], the “potentiation of FGF-basic secretion induced by TNFα” value is given as “potentiated FGF-basic secretion”.

`C=CC(=O)Oc1ccccc1Nc1nc(Nc2cccc(N3CCOCC3)c2)ncc1Cl` [Compound 20]: the “blocking of labeling of TAK1 by 27” value in series [2] is reported as “only partially blocked labeling of TAK1”.

Consider `Cn1cnc2c(F)c(Nc3ccc(Br)cc3Cl)c(C(=O)NOCCO)cc21` [AZD], for which the IC50 in series [7], in series [8] and in series [9] was > 100 µM in each case.

In the case of `CCC(=O)Nc1ccccc1Oc1nc(Nc2cnn(CCOC)c2)ncc1Cl` [Compound 26], the IC50 in series [7] and in series [9] was > 100 µM in each case. Besides, the “normalization” value in series [5] (3 μM) was “virtually inactive”. Also, in series [2], the “effect on labeling of TAK1 by 27” value is “did not have a measurable effect”.

Consider `COc1cc(O)c2c(c1)/C=C/C[C@H](O)[C@H](O)C(=O)/C=C\C[C@H](C)OC2=O` [Compound 5Z7, 5Z-7-oxozeaenol, reference compound], for which the KinomeScan inhibition score entry in series [10] is on record as “strong inhibition score against many kinases other than TAK1”. The “normalization” value in series [5] (0.6 μM) is “fully normalizing induced cytokine secretion”. Further, the “labeling of TAK1 by 27 after pre-treatment of cells” value in [2] is “did not label TAK1”. In series [11], the “secretion of FGF-basic in SF activated by TNFα” value is on record as “elevated secretion of fibroblast growth factor-basic”.

Take `C=CC(=O)Nc1ccccc1Nc1nc(Nc2ccc(N3CCN(C)CC3)cc2)ncc1Cl` [Compound 5]: the inhibition at 1 µM in [12] was -43.1%; in series [13], -26.6%. Besides, the IC50 in [14] was in the range of 0.029 to 0.083 µM. In addition, the “anti-proliferative effect, H358” value in [1] is “potent against both lines at very low concentrations”. The “normalization” value in series [5] (0.6 μM) is “fully normalizing induced cytokine secretion”. Also, in series [2], the “labeling of TAK1 by 27 after pre-treatment of cells” value is on record as “did not label TAK1”. In series [3], the “anti-proliferative effect, H23” value was “potent against both lines at very low concentrations”. Also, the “potentiation of FGF-basic secretion induced by TNFα” value in [6] was “potentiated FGF-basic secretion”.

`CCC(=O)Nc1ccccc1Oc1nc(Nc2ccc(N3CCN(C)CC3)cc2)ncc1Cl` [Compound 8]: the “normalization” value in series [5] (3 μM) is “virtually inactive”. For the same compound, the “effect on labeling of TAK1 by 27” value in [2] was “did not have a measurable effect”.

As to `CC(C)Nc1cc(-c2c[nH]c(C(=O)N[C@H](CO)c3cccc(Cl)c3)c2)c(Cl)cn1` [BVD], the IC50 in [8] and in series [9] was > 100 µM throughout.

Regarding `CCC(=O)Nc1ccccc1Nc1nc(Nc2ccc(N3CCN(C)CC3)cc2)ncc1Cl` [Compound 9], in series [2], the “effect on labeling of TAK1 by 27” value is on record as “did not have a measurable effect”.

Turning to `C=CC(=O)Nc1ccccc1Oc1nc(Nc2cnn(C(F)F)c2)ncc1Cl` [Compound 23], the “blocking of labeling of TAK1 by 27” value in [2] is on record as “only partially blocked labeling of TAK1”.

As to `CCN1CCN(Cc2ccc(NC(=O)c3ccc(C)c(Oc4ccnc5[nH]ccc45)c3)cc2C(F)(F)F)CC1` [NG25, reference compound], the “anti-proliferative effect, H358” value in [1] was “insufficient to block proliferation at concentrations lower than 5 μM”. In [5] (3 μM), the “normalization” value is reported as “normalized cytokine secretion”. The “effect on labeling of TAK1 by 27” value in [2] was “inhibited TAK1 in an irreversible manner”. Also, in [3], the “anti-proliferative effect, H23” value is reported as “insufficient to block proliferation at concentrations lower than 5 μM”.
